Reference: ChEMBL document CHEMBL1150393, “Evaluation of radiolabeled (hetero)aromatic analogues of N-(2-diethylaminoethyl)-4-iodobenzamide for imaging and targeted radionuclide therapy of melanoma” (J Med Chem, 2008)

Key:
Assay type in all cases: ADME, organism-based
Settings in all cases: in vivo
Brain [1] = test: Biodistribution in brain of C57BL/6 mouse bearing mouse B16-F0 cells at 0.74 to 0.92 MBq, iv after 72 hrs
Method in brief: (§1)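 Male C57BL6 mice with s.c. left-flank B16-F0 melanoma (5 × 10⁵ cells in PBS). Two mice per time point frozen in liquid nitrogen after CO₂ sacrifice. Eight 40 µm whole-body cryosections per mouse read by multiwire proportional counter. cpm/mm² converted to kBq/g and expressed as %ID/g.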

Brain [2] = test: Biodistribution in brain of C57BL/6 mouse bearing mouse B16-F0 cells at 0.74 to 0.92 MBq, iv after 24 hrs; method in brief: as §1
[3] = Ratio of drug level in tumor to brain of C57BL/6 mouse bearing mouse B16-F0 cells at 0.74 to 0.92 MBq, iv after 24 hrs
Method in brief: (§2)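 Tumour and organ radioactive concentrations came from whole-body cryosection counting (40 µm slices, eight per mouse, two mice per time) after tail-vein injection of the [¹²⁵I]-labelled compound (0.1 µmol) into male C57BL6 mice bearing s.c. B16-F0 melanoma. Each value is the ratio of the tumour concentration to the organ concentration.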

[4] = Biodistribution in intestinal content of C57BL/6 mouse bearing mouse B16-F0 cells at 0.74 to 0.92 MBq, iv after 72 hrs; method in brief: as §1
[5] = Ratio of drug level in tumor to brain of C57BL/6 mouse bearing mouse B16-F0 cells at 0.74 to 0.92 MBq, iv after 72 hrs; method in brief: as §2
[6] = Ratio of drug level in tumor to liver of C57BL/6 mouse bearing mouse B16-F0 cells at 0.74 to 0.92 MBq, iv after 72 hrs; method in brief: as §2
Liver = test: Biodistribution in liver of C57BL/6 mouse bearing mouse B16-F0 cells at 0.74 to 0.92 MBq, iv after 72 hrs; method in brief: as §1
[7] = Biodistribution in glandula seminalis of C57BL/6 mouse bearing mouse B16-F0 cells at 0.74 to 0.92 MBq, iv after 3 hrs; method in brief: as §1
[8] = Biodistribution in glandula seminalis of C57BL/6 mouse bearing mouse B16-F0 cells at 0.74 to 0.92 MBq, iv after 1 hr; method in brief: as §1
[9] = Biodistribution in glandula seminalis of C57BL/6 mouse bearing mouse B16-F0 cells at 0.74 to 0.92 MBq, iv after 6 hrs; method in brief: as §1
[10] = Biodistribution in gall bladder of C57BL/6 mouse bearing mouse B16-F0 cells at 0.74 to 0.92 MBq, iv after 1 hr; method in brief: as §1
Pancreas = test: Biodistribution in pancreas of C57BL/6 mouse bearing mouse B16-F0 cells at 0.74 to 0.92 MBq, iv after 24 hrs; method in brief: as §1
Muscle tissue = test: Biodistribution in muscle of C57BL/6 mouse bearing mouse B16-F0 cells at 0.74 to 0.92 MBq, iv after 24 hrs; method in brief: as §1
Kidney = test: Biodistribution in kidney of C57BL/6 mouse bearing mouse B16-F0 cells at 0.74 to 0.92 MBq, iv after 72 hrs; method in brief: as §1
Bone marrow = test: Biodistribution in bone marrow of C57BL/6 mouse bearing mouse B16-F0 cells at 0.74 to 0.92 MBq, iv after 1 hr; method in brief: as §1

Structure (SMILES): CCN(CC)CCNC(=O)c1c[nH]c2ccc([125I])cc2c1=O.Cl.Cl
- Drug uptake (Brain [1]): 0.1 % ID/g
- Drug uptake (Brain [2]): 0.04 % ID/g
- Ratio [3]: 68.5
- Drug uptake [4]: 0.7 % ID/g
- Ratio [5]: 23.5

Structure (SMILES): CCN(CC)CCNC(=O)c1ccc2cc([125I])ccc2n1.Cl.Cl
- Ratio [6]: 7.26
- Drug uptake (Liver): 1.23 % ID/g

Structure (SMILES): CCN(CC)CCNC(=O)c1ccc([125I])nc1.Cl.Cl
- Drug uptake [7]: 3.78 % ID/g
- Drug uptake [8]: 6.79 % ID/g
- Drug uptake [9]: 3.55 % ID/g
- Drug uptake [10]: 8.68 % ID/g

Structure (SMILES): CCN(CC)CCNC(=O)c1cc2cc([125I])ccc2[nH]1.Cl
- Drug uptake (Pancreas): 0.09 % ID/g
- Ratio [6]: 1.38
- Drug uptake (Liver): 0.61 % ID/g
- Drug uptake (Muscle tissue): 0.19 % ID/g
- Drug uptake (Kidney): 0.71 % ID/g

Structure (SMILES): CCN(CC)CCNC(=O)c1cnc2cc([125I])ccc2n1.Cl.Cl
- Drug uptake (Bone marrow): 4.58 % ID/g
